This is an account of results in ChEMBL document CHEMBL1129079, “Synthesis and antiviral evaluation of certain disubstituted benzimidazole ribonucleosides” (J Med Chem, 1996).

The structures appear in SMILES notation. A value given as a limit tells only on which side of the number the result lay.

Assay [1] concerns Human betaherpesvirus 5. In words: Antiviral activity against human cytomegalo virus (HCMV) in yield reduction assay. In kind it is functional.
In assay [2] the test system is Human betaherpesvirus 5. As to the kind of experiment: Antiviral activity against human cytomegalovirus (HCMV) in plaque reduction assay. In kind it is functional, organism-based. In outline:
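HCMV Towne strain (plaque-purified P0) on HFF monolayers; inoculum ~100 PFU in 0.2 mL; compounds dissolved in overlay medium; plaques counted after staining; IC50 from linear regression of percent inhibition vs log concentration; averages of duplicate or triplicate experiments.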
A general note: Plaques are areas of infected cells; plaque reduction assays count them against a control.

Assay [3] has as its system KB. In words: Inhibitory activity against growth of human epidermoid oral carcinoma KB cell line. The format is functional, cell-based. In outline: (§1)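 KB cells grown in MEM with Hank's salts plus 10% calf serum; logarithmically growing cells, staining-based growth read-out, quadruplicate assays; IC50 from linear regression of percent inhibition vs log drug concentration.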

In a further assay the test system is HFF. In words: Cytotoxicity produced in human foreskin fibroblasts (HFF) cells was estimated by visual scoring of cells unaffected by virus infection in the plaque-reduction assay. In kind it is ADME, cell-based. In outline: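 Uninfected HFF cells in the HCMV plaque-reduction plates, examined at 30-fold magnification; drug-induced cytopathology scored 0–4 on the day of staining for plaque counting.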

For a further assay, the system named is Human alphaherpesvirus 1. In words: Antiviral activity against herpes simplex virus type 1 (HSV-1) was performed by HSV-1 ELISA assays. The format is functional, organism-based. In outline:
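HSV-1 strain KOS (used in most experiments); ELISA read-out, quadruplicate wells; IC50 from linear regression of percent inhibition against log drug concentration.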
For orientation: An ELISA detects its analyte on a solid surface through an enzyme-linked reagent.

Assay [4] relates to Human betaherpesvirus 5. In words: Antiviral activity against human cytomegalovirus (HCMV) in yield reduction assay. The format is functional.
In assay [5] the test system is KB. In words: Inhibitory activity against growth of KB cell. The conditions noted are these: Homo sapiens. The format is functional, cell-based. In outline:
as §1

As a reminder, the IC90 is the concentration needed for an effect of 90%. Broadly, the IC50 is the concentration needed to halve the response being measured. `OC[C@H]1O[C@@H](n2c(Cl)nc3cc(Cl)c(Cl)cc32)[C@H](O)[C@@H]1O` had a 90% effect concentration (IC90) with Human betaherpesvirus 5 [1] of 1.3 µM. For the same molecule, half-maximal inhibition in the assay with Human betaherpesvirus 5 [2] (IC50) was put at 2.8 µM.

Consider `COc1nc2ccc(Cl)cc2n1C1O[C@H](CO)[C@@H](O)[C@H]1O` (stereo partly specified), for which the IC50 in the assay with KB [3], in the assay on HFF, with Human betaherpesvirus 5 [2] and with Human alphaherpesvirus 1 was > 100 µM in each case.

With `OC[C@H]1OC(n2c(Cl)nc3cc(Cl)ccc32)[C@H](O)[C@@H]1O` (stereo partly specified), the IC50 with HFF is > 100 µM; in the assay on Human betaherpesvirus 5 [2] it was 150 µM; in the assay on Human alphaherpesvirus 1, > 100 µM. This molecule also came in with an IC90 in the assay on Human betaherpesvirus 5 [4] of 100 µM.

Regarding `OC[C@H]1O[C@@H](n2c(=S)[nH]c3ccc(Cl)cc32)[C@H](O)[C@@H]1O`, the IC50 in the assay with KB [3], with HFF, in the assay on Human betaherpesvirus 5 [2] and with Human alphaherpesvirus 1 was > 100 µM throughout.

Consider `OC[C@H]1O[C@@H](n2cnc3cc(Cl)c(Cl)cc32)[C@H](O)[C@@H]1O` [DICHLORORIBOBENZIMIDAZOLE], for which, in the assay with Human betaherpesvirus 5 [4], the IC90 stood at 19 µM.

In the case of `CSc1nc2ccc(Cl)cc2n1C1O[C@H](CO)[C@@H](O)[C@H]1O` (stereo partly specified), the IC50 in the assay on HFF is > 100 µM; in the assay on Human betaherpesvirus 5 [2] it was > 100 µM; in the assay with Human alphaherpesvirus 1 it was < 100 µM.

As to `Nc1ccc2nc(Cl)n(C3O[C@H](CO)[C@@H](O)[C@H]3O)c2c1` (stereo partly specified), the IC50 in the assay on HFF was > 300 µM; with Human betaherpesvirus 5 [2], > 100 µM; with Human alphaherpesvirus 1, > 100 µM.

In the assay with Human betaherpesvirus 5 [1], `Nc1nc2c(ncn2COC(CO)CO)c(=O)[nH]1` [GANCICLOVIR] gave a concentration for an effect of 90% (IC90) of 1.6 µM. Besides, the IC50 with HFF and with KB [5] was > 100 µM throughout.

`OC[C@H]1OC(n2c(SCc3ccccc3)nc3ccc(Cl)cc32)[C@H](O)[C@@H]1O` (stereo partly specified): the IC50 with HFF, with Human betaherpesvirus 5 [2] and in the assay with Human alphaherpesvirus 1 was > 100 µM throughout.

Regarding `OC[C@H]1OC(n2c(Cl)nc3ccc(Cl)cc32)[C@H](O)[C@@H]1O` (stereo partly specified), the IC50 in the assay with HFF is > 100 µM; in the assay on Human betaherpesvirus 5 [2], 58 µM; with Human alphaherpesvirus 1 it was > 100 µM. This molecule also had an IC90 in the assay on Human betaherpesvirus 5 [4] of 52 µM.

Take `Nc1ccc2c(c1)nc(Cl)n2C1O[C@H](CO)[C@@H](O)[C@H]1O` (stereo partly specified): the IC50 in the assay on HFF and in the assay on Human betaherpesvirus 5 [2] was > 300 µM each time.

On to `O=[N+]([O-])c1ccc2[nH]c(Cl)nc2c1`, for which the values for the IC50 with HFF, in the assay with Human betaherpesvirus 5 [2] and in the assay with Human alphaherpesvirus 1 were 20 µM, 6 µM and 21 µM, respectively.
